Laboratory results: ChEMBL document CHEMBL1141355, “Triterpene, antioxidant, and antimicrobial compounds from Melissa officinalis” (J Nat Prod, 2007)
Converted amounts (≈) assume the structure as drawn.

Tests used:
Format in all cases: functional
Pseudomonas aeruginosa = assay: Antibacterial activity against Pseudomonas aeruginosa ATCC 9027 after 24 hrs by broth microdilution assay
Method in brief: (§1)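 Broth microdilution in Triptone, in duplicate, per NCCLS. Samples dissolved in DMSO, then diluted in Triptone; final concentrations 2 to 0.0078 mg/mL for the pure compound and 16 to 0.031 mg/mL for extracts. Inoculum 10^5 CFU/mL. Incubation 24 h at 37 °C, read visually from below. MIC taken as the lowest concentration inhibiting growth. Controls: growth without sample, and DMSO blank.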

Staphylococcus aureus = assay: Antibacterial activity against Staphylococcus aureus ATCC 6538 after 24 hrs by broth microdilution assay; method in brief: as §1
Bacillus spizizenii = assay: Antibacterial activity against Bacillus subtilis subsp. […] after 24 hrs by broth microdilution assay
Method in brief: (§2)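 ATCC strain in 96-well broth microdilution, run in duplicate following NCCLS guidance. Samples were dissolved in DMSO, then diluted in Triptone as serial dilutions: final 16 to 0.031 mg/mL for extracts, 2 to 0.0078 mg/mL for the pure compound. Inoculum suspension was 10^5 CFU/mL. Growth-control and DMSO blank wells were included. Plates were incubated 24 h at 37 °C. MIC is the lowest concentration inhibiting visible growth.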

Escherichia coli = assay: Antibacterial activity against Escherichia coli ATCC 8739 after 24 hrs by broth microdilution assay; method in brief: as §1
[1] = test system: Staphylococcus epidermidis; assay: Antibacterial activity against Staphylococcus epidermidis ATCC 12228 after 24 hrs by broth microdilution assay; method in brief: as §1
[2] = Antioxidant activity assessed as DPPH reducing activity
Method in brief: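 DPPH radical (0.025 g/L in MeOH, prepared daily) mixed with sample in MeOH, maximum concentration 200 µg/mL; vehicle control. Absorbance read at 515 nm after 10 min. Remaining DPPH calculated from a calibration curve. α-Tocopherol served as positive control. Run in triplicate; EC50 obtained by the Litchfield and Wilcoxon method.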

Aspergillus niger = assay: Antifungal activity against Aspergillus niger ATCC 16404 after 24 hrs by broth microdilution assay; conditions: ATCC 16404, 24 h; method in brief: as §1
Candida albicans = assay: Antifungal activity against Candida albicans ATCC 10231 after 24 hrs by broth microdilution assay; method in brief: as §2

Work on GENTAMICIN yielded an MIC (Pseudomonas aeruginosa) of 4 µg/mL, an MIC (Staphylococcus aureus) of 1 µg/mL and an MIC (Bacillus spizizenii) of 1 µg/mL. It also gave an MIC (Escherichia coli) of 4 µg/mL and an MIC [1] of 1 µg/mL.
For `O=C(/C=C/c1ccc(O)c(O)c1)O[C@H](Cc1ccc(O)c(O)c1)C(=O)O` [ROSMARINIC ACID], the MIC (Pseudomonas aeruginosa; ATCC 9027, 24 h) was > 2000 µg/mL, the EC50 [2] was 3.1 µg/mL (≈ 8.6 µM) and the MIC (Staphylococcus aureus; ATCC 6538, 24 h) was 120 µg/mL (≈ 333 µM). For the same molecule, the MBC (Staphylococcus aureus; ATCC 6538, 48 h, in the assay text read “48 hrs” for “24 hrs”) was 120 µg/mL (≈ 333 µM), the MBC (Bacillus spizizenii; ATCC 6633, 24 h, in the assay text read “ATCC 6633” for “ATCC 9027”) was 120 µg/mL (≈ 333 µM) and the MIC (Escherichia coli; ATCC 8739, 24 h) was > 2000 µg/mL. For the same molecule, the MIC (Aspergillus niger) was > 2000 µg/mL, the MIC (Candida albicans; ATCC 10231, 24 h) was > 2000 µg/mL and the MIC ([1]; ATCC 12228, 24 h) was 120 µg/mL (≈ 333 µM). It also gave an MBC ([1]; ATCC 12228, 48 h, in the assay text read “48 hrs” for “24 hrs”) of 120 µg/mL (≈ 333 µM).
Molecule NYSTATIN has an MIC (Candida albicans) of 1 µg/mL.
`Cc1c(C)c2c(c(C)c1O)CC[C@@](C)(CCC[C@H](C)CCC[C@H](C)CCCC(C)C)O2` [ALPHA-TOCOPHEROL] showed an EC50 [2] of 10.1 µg/mL (≈ 23.4 µM).
